Experimental data taken from ChEMBL document CHEMBL2331484, “Synthesis and biological evaluation of scopoletin derivatives” (Bioorg Med Chem, 2013).
Values belong to the molecule of their own block, whether it stands above or below them. The source made the active and inactive calls. No cut-off for these calls is given here.

Key:
HUVEC [1] = test: Antiproliferative activity against HUVEC assessed as growth inhibition rate at 10 uM after 24 hrs by MTT assay; assay type: functional; details: Homo sapiens, read-out: GI
Summary of the method: (§1)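 HUVECs (passages 3–5, primary cord isolates) seeded at 1 × 10⁴ cells/well. Medium replaced with M199 containing 1% FBS plus compound. Viability read by MTT after 24 h. Percent inhibition was calculated from A570 minus A630 of treated versus control wells, and IC50 determined. Triplicate experiments, means ± SEM.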

HUVEC [2] = test: Antiproliferative activity against HUVEC assessed as growth inhibition rate at 100 uM after 24 hrs by MTT assay; assay type: functional; details: Homo sapiens, read-out: GI; summary of the method: as §1
HUVEC [3] = test: Antiproliferative activity against HUVEC assessed as growth inhibition rate after 24 hrs by MTT assay; assay type: functional, cell-based; details: Homo sapiens; summary of the method: as §1
PANC-1 [4] = test: Inhibition of MMP-2 protein expression in human PANC1 cells at 10 to 50 umol/L after 24 hrs by SDS-PAGE analysis; assay type: functional, cell-based
Summary of the method: (§2)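 Gelatin zymography of culture medium from equal numbers of PANC-1 cells exposed to compound for 24 h. Samples run non-reduced and unboiled on 10% polyacrylamide with 1 mg/mL gelatin. Gel washed in 2.5% Triton X-100 buffer, digested 14 h at 37 °C in Tris–HCl/CaCl2/ZnCl2 buffer pH 7.6, then Coomassie-stained. Clear bands imaged.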

HCT-116 = test: Cytotoxicity against human HCT116 cells after 24 hrs by MTT assay; assay type: functional, cell-based; details: HCT-116, 24 h
A549 = test: Cytotoxicity against human A549 cells after 24 hrs by MTT assay; assay type: functional, cell-based; details: A549, 24 h
HUVEC [5] = test: Effect on total src level in VEGF-stimulated HUVEC pretreated at 10 to 50 umol/L for 30 mins before VEGF addition by Western blot analysis; assay type: functional, cell-based; details: Homo sapiens
HUVEC [6] = test: Antiangiogenic activity against HUVEC assessed as inhibition of VEGF-induced branching and network formation at 25 umol/L after 5 hrs by microscopy; assay type: functional, cell-based; details: Homo sapiens
Summary of the method: (§3)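 Matrigel-coated wells gelled 37 °C 30 min. DMSO or compound (final 25 µmol/L) added for 30 min before plating. After 5 h, enclosed complete tubes counted in five random fields by microscopy. Triplicate experiments, means ± SEM.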

[7] = biological target: MAP kinase p38 (Homo sapiens) (UniProt O15264+Q15759+Q16539+P53778); test: Inhibition of VEGF receptor signaling in VEGF-stimulated HUVEC assessed a effect on p38 MAPK phosphorylation pretreated at 10 to 50 umol/L for 30 mins before VEGF addition by Western blot analysis; assay type: protein assay
HUVEC [8] = test: Antiangiogenic activity against HUVEC assessed as inhibition of VEGF-induced cell migration at 25 umol/L after 20 hrs by Boyden chamber assay; assay type: functional, cell-based; details: Homo sapiens
Summary of the method: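 Boyden chamber, 8.0 µm membrane. HUVECs at 80% confluence serum-starved 12 h in basal medium and suspended at 1 × 10⁶ cells/mL. Pre-treated 30 min at room temperature with DMSO or compound (final 25 µmol/L). After 20 h cells fixed, stained, and counted in five random fields. Triplicate experiments.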

[9] = Inhibition of VEGF receptor signaling in VEGF-stimulated HUVEC assessed a effect on src phosphorylation pretreated at 10 to 50 umol/L for 30 mins before VEGF addition by Western blot analysis; assay type: cell-based; details: Homo sapiens
BXPC-3 = test: Cytotoxicity against human BxPC3 cells after 24 hrs by MTT assay; assay type: functional, cell-based; details: BXPC-3, 24 h
Gallus gallus [10] = organism: Gallus gallus; test: Antiangiogenic activity in chicken embryo chorioallantoic membrane model assessed as inhibition of new blood vessel formation at 5 nmol/egg after 48 hrs by microscopy; assay type: functional, tissue-based
Summary of the method: (§4)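 Fertilized chicken eggs incubated seven days at 37.5 °C, ~55% humidity, and the air sac membrane was detached. Sterile 5 × 5 mm filter paper soaked with DMSO or compound (5 and 10 nmol/egg) was air-dried and placed on the CAM. Eggs were sealed and reincubated. Fat emulsion (20%) was injected into the CAM and vessels photographed. Three independent experiments.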

HepG2 = test: Cytotoxicity against human HepG2 cells after 24 hrs by MTT assay; assay type: functional, cell-based; details: HepG2, 24 h
HuT78 = test: Cytotoxicity against human HUT78 cells after 24 hrs by MTT assay; assay type: functional, cell-based; details: HuT78, 24 h
HUVEC [11] = test: Antiangiogenic activity against HUVEC assessed as inhibition of VEGF-induced migration at 25 umol/L after 20 hrs by microscopy; details: Homo sapiens
MDA-MB-435 = test: Cytotoxicity against human MDA-MB-435 cells after 24 hrs by MTT assay; assay type: functional, cell-based; details: MDA-MB-435, 24 h
[12] = Inhibition of VEGF receptor signaling in HUVEC assessed a inhibition of VEGF-induced ERK1/2 phosphorylation pretreated at 10 to 50 umol/L for 30 mins before VEGF addition by Western blot analysis; assay type: cell-based; details: Homo sapiens
PANC-1 [13] = test: Cytotoxicity against human PANC1 cells after 24 hrs by MTT assay; assay type: functional, cell-based; details: PANC-1, 24 h
HUVEC [14] = test: Antiangiogenic activity against HUVEC assessed as inhibition of VEGF-induced tube formation at 25 umol/L after 5 hrs by microscopy; assay type: functional, cell-based; details: Homo sapiens; summary of the method: as §3
HUVEC [15] = test: Effect on total ERK1/2 level in VEGF-stimulated HUVEC pretreated at 10 to 50 umol/L for 30 mins before VEGF addition by Western blot analysis; assay type: functional, cell-based; details: Homo sapiens
K562 = test: Cytotoxicity against human K562 cells after 24 hrs by MTT assay; assay type: functional, cell-based; details: K562, 24 h
HUVEC [16] = test: Effect on total akt level in VEGF-stimulated HUVEC pretreated at 10 to 50 umol/L for 30 mins before VEGF addition by Western blot analysis; assay type: functional, cell-based; details: Homo sapiens
PBMC = test: Cytotoxicity against human PBMC after 24 hrs by MTT assay; assay type: cell-based
HUVEC [17] = test: Effect on total p38 MAPK level in VEGF-stimulated HUVEC pretreated at 10 to 50 umol/L for 30 mins before VEGF addition by Western blot analysis; assay type: functional, cell-based; details: Homo sapiens
HL-60 = test: Cytotoxicity against human HL60 cells after 24 hrs by MTT assay; assay type: functional, cell-based; details: HL-60, 24 h
PANC-1 [18] = test: Inhibition of MMP-9 protein expression in human PANC1 cells at 10 to 50 umol/L after 24 hrs by SDS-PAGE analysis; assay type: functional, cell-based; summary of the method: as §2
MKN-45 = test: Cytotoxicity against human MKN45 cells after 24 hrs by MTT assay; assay type: functional, cell-based; details: MKN-45, 24 h
MDA-MB-231 = test: Cytotoxicity against human MDA-MB-231 cells after 24 hrs by MTT assay; assay type: functional, cell-based; details: MDA-MB-231, 24 h
Gallus gallus [19] = organism: Gallus gallus; test: Antiangiogenic activity in chicken embryo chorioallantoic membrane model assessed as inhibition of new blood vessel formation at 10 nmol/egg after 48 hrs by microscopy; assay type: functional, tissue-based; summary of the method: as §4
[20] = Cytotoxicity against human SHG44 cells after 24 hrs by MTT assay; assay type: functional, cell-based; details: SHG-44, 24 h
A-431 = test: Cytotoxicity against human A431 cells after 24 hrs by MTT assay; assay type: functional, cell-based; details: A-431, 24 h
[21] = Inhibition of VEGF receptor signaling in HUVEC assessed a inhibition of VEGF-induced Akt phosphorylation pretreated at 10 to 50 umol/L for 30 mins before VEGF addition by Western blot analysis; assay type: cell-based; details: Homo sapiens

Compound: COc1cc2ccc(=O)oc2cc1OCCNC(C)C
- inhibition of growth at 10 µM (HUVEC [1]): 0.1%
- inhibition of growth at 100 µM (HUVEC [2]): 0.1%

Compound: COc1cc2ccc(=O)oc2cc1OCC(O)CN1CCCC1 (stereo not drawn)
- inhibition of growth at 10 µM (HUVEC [1]): 0.5%
- inhibition of growth at 100 µM (HUVEC [2]): 0.3%

Compound: CCN(CC)CCOc1cc2oc(=O)ccc2cc1OC
- inhibition of growth at 10 µM (HUVEC [1]): 0.1%
- inhibition of growth at 100 µM (HUVEC [2]): 3.1%

Compound: COc1cc2ccc(=O)oc2cc1OCCCCl
- inhibition of growth at 10 µM (HUVEC [1]): 0.1%
- inhibition of growth at 100 µM (HUVEC [2]): 9.4%

Compound: COc1cc2ccc(=O)oc2cc1OCCCCBr
- inhibition of growth at 10 µM (HUVEC [1]): 11.2%
- inhibition of growth at 100 µM (HUVEC [2]): 16.9%

- inhibition [7]: inactive
Compound: COc1cc2ccc(=O)oc2cc1OCC(=O)c1ccc(Cl)cc1
- IC50 (HUVEC [3]): 10 µM
- inhibition of growth at 10 µM (HUVEC [1]): 62.6%
- inhibition (PANC-1 [4]): Active
- IC50 (HCT-116): 59.5 µM
- IC50 (A549): > 100 µM
- Activity (HUVEC [5]): inactive
- inhibition (HUVEC [6]): Active
- inhibition (HUVEC [8]): Active
- inhibition [9]: inactive
- IC50 (BXPC-3): > 100 µM
- inhibition (Gallus gallus [10]): Active
- IC50 (HepG2): 56.3 µM
- IC50 (HuT78): 62.1 µM
- inhibition (HUVEC [11]): Active
- IC50 (MDA-MB-435): 92.4 µM
- inhibition [12]: inactive
- IC50 (PANC-1 [13]): 19.8 µM
- inhibition (HUVEC [14]): Active
- Activity (HUVEC [15]): inactive
- IC50 (K562): 52.5 µM
- Activity (HUVEC [16]): inactive
- IC50 (PBMC): > 100 µM
- Activity (HUVEC [17]): inactive
- IC50 (HL-60): 65.7 µM
- inhibition (PANC-1 [18]): Active
- IC50 (MKN-45): 99.2 µM
- IC50 (MDA-MB-231): > 100 µM
- inhibition (Gallus gallus [19]): Active
- inhibition of growth at 100 µM (HUVEC [2]): 83.8%
- IC50 [20]: > 100 µM
- IC50 (A-431): > 100 µM
- inhibition [21]: Active
